Assay outcomes from PubChem.
SR-BI uptake up: SR-BI HDL lipid transfer activation; activation, % at 12.5 µM; hit rate 0.096% among 320,000; CHO ldlA[mSR-BI] cells, DiI-HDL uptake fluorescence, 3 h; 100 = double the neutral-control signal; AID 504775;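 active = mean replicate activation of at least 60% and every replicate at or above 60%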
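material = CHO ldlA[mSR-BI] cells | medium = Ham's F12 with 0.5% BSA, HEPES 25 mM, pH 7.4 | reagent = fluorescent DiI-HDL, 10 µg/mL final | compound dosing = single-point compound dose | incubation = 3 h, 37 °C | measured by = bottom-read fluorescence, 550/595 nm | measure = HDL uptake via cellular fluorescence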
SR-BI DiI inh: mouse SR-BI HDL lipid transfer inhibition; ldlA[mSR-BI] CHO cells, DiI-HDL uptake fluorescence, 3 h; hit rate 0.96% among 320,000; inhibition, % at 12.5 µM; Q61009; AID 488896;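 active = mean replicate inhibition of at least 70% and a set share of replicates each scoring 70 or more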
Target sequence (Q61009 whole entry, looked up): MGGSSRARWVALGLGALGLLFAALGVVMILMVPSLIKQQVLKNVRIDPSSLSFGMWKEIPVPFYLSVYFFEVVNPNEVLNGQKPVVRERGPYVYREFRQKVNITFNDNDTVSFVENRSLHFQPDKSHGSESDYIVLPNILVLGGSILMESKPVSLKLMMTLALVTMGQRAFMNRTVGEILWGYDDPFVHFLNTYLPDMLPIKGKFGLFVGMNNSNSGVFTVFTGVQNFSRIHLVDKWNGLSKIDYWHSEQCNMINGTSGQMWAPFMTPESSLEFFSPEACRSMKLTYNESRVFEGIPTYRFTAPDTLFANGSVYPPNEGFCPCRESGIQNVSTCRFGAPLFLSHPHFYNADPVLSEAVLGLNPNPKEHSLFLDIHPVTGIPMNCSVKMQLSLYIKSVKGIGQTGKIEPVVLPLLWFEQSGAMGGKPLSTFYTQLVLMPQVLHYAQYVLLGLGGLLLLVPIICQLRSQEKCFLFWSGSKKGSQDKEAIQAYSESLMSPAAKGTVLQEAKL
Vif inh: HIV Vif inhibition | HEK293T cells, Vif self-association by quenched fluorescence, imaging, 24 h | inhibition, % at 7.49 µM | hit rate 0.35% among 340,000 | AID 602346; in the data active = inhibition above about 50%, passing the limit was not always enough
PKA-R1A act: activates the PKA-R1A holoenzyme complex | P00514+P68181 | activation, % at 11.4 µM | hit rate 0.083% among 340,000 | PKA-R1A dissociation, Cy5-IP20 fluorescence polarization; scaled: DMSO 0%, 113 µM cGMP 100%;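 active = percent activation above the mean of all tested compounds plus 3 SD, cut at about 19% in these data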;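 note: higher means more PKAc released from R1A so a rise in polarization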
PKA-R2B act: activators of human PKA-R2B complex. P22694+P31323. PKA-R2B holoenzyme dissociation, Cy5-IP20 fluorescence polarization; R2B truncated from residue 108, S112A mutant; 0% DMSO only, 100% 113 µM cGMP. activation, % at 11.4 µM. hit rate 0.079% among 340,000;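 active = activation above a cutoff set at the mean over all compounds plus 3 SD, cut at about 18% in these data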;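 note: higher means more holoenzyme dissociation and a rise in polarization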
Each line names hits and unclear results; the compound was inactive in the other large screens; ! = repeats disagree. An excerpt weighted towards active compounds, which were near 1.4% of everything screened.

COc1ccc(C(=O)Nc2cccc3cccnc23)cc1OC	SR-BI DiI inh 79
COc1ccc(S(=O)(=O)N2CCN(C(=O)c3ccccc3Cc3ccccc3)CC2)cc1OC	none (no result: SR-BI uptake up, SR-BI DiI inh)
COc1cc(/C=C/C(=O)Nc2cc(C(F)(F)F)ccc2Cl)cc(OC)c1OC	SR-BI DiI inh 78 (no result: Vif inh)
O=C(CCSc1nc2ccccc2s1)N/N=C/c1c(O)ccc2ccccc12	SR-BI DiI inh 105
COCCCNc1nc(-c2ccncc2)nc2ccccc12	SR-BI DiI inh 75 (no result: Vif inh)
C[C@@H]1CN([C@@H](C)CO)C(=O)CCCn2nncc2CO[C@@H]1CN(C)C(=O)Nc1ccccc1C(F)(F)F	none (no result: SR-BI uptake up, SR-BI DiI inh)
O=C(COC(=O)c1cccs1)NCC1CCCCC1	none
CCS(=O)(=O)C1=NN2C(=N)/C(=C\c3ccc(OS(=O)(=O)c4ccccc4)cc3)C(=O)N=C2S1	none
CN1C(=O)C(=O)/C(=C(/O)c2ccc(Br)cc2)C1c1ccc(F)cc1 (centres undefined)	none
Cc1cc(-c2nnc(SCC(=O)Nc3ccc(Cl)cn3)n2N)n[nH]1	Vif inh 55
COc1ccccc1/C=N/N(C(C)=O)c1nc(-c2ccc(F)cc2)cs1	SR-BI DiI inh 82
Cc1cccc(C(=O)Oc2c(Br)cc(Br)cc2/C=N/NC(=O)c2ccncc2)c1	none
CCn1c(NC(=O)c2cccc(Cn3cc(Cl)cn3)c2)nc2ccccc21	SR-BI DiI inh 93
C[C@H]1CN([C@@H](C)CO)C(=O)Cc2cc(NS(C)(=O)=O)ccc2O[C@@H]1CN(C)Cc1ccc(Cl)c(Cl)c1	none
C=C(CN(C)C)C(=O)c1ccc(C)cc1C	SR-BI DiI inh 85
CCCCCCc1c(C)[nH]c2nc3ccccc3n2c1=O	none
COc1ccc(C(=O)Nc2ccc(Nc3ccccc3)cc2)cc1OC	SR-BI DiI inh 79
CN(C)c1ccc(C=c2c3cc([N+](=O)[O-])ccc3n3c2cc(-c2ccccc2)[n+]3C)cc1	SR-BI DiI inh 84
Cc1nn(-c2ccccc2)c(N2CCCC2)c1/C=N/Nc1ccc(S(=O)(=O)Nc2ccccc2)cc1[N+](=O)[O-]	SR-BI DiI inh 125
O=C(Nc1ccc(N2CCCC2)cc1)c1cccc(Cl)c1	SR-BI DiI inh 86
O=C(NCc1ccc(F)cc1)c1cc(C2CCCCN2C(=O)OCCF)on1 (centres undefined)	Vif inh 67 (no result: SR-BI uptake up, SR-BI DiI inh, PKA-R1A act, PKA-R2B act)
NS(=O)(=O)c1ccc(CCNC(=O)c2cccc(S(=O)(=O)N3CCCC3)c2)cc1	none
O=c1ccn([C@@H]2O[C@H](CNCc3c(OCc4ccccc4F)ccc4ccccc34)[C@@H](O)[C@H]2O)c(=O)[nH]1	none (no result: SR-BI uptake up, SR-BI DiI inh, PKA-R1A act, PKA-R2B act)
Cc1cc(C)nc(SCc2ccc(C(=O)N/N=C/c3cccc(O)c3O)cc2)n1	SR-BI DiI inh 93
Cc1ccc(S(=O)(=O)N2CCCCC2)cc1C(=O)OCC(=O)N1c2ccccc2NC(=O)C1(C)C	none
CSc1sc(-c2ccnc(SCCS(C)(=O)=O)n2)c(-c2ccccc2)c1C#N	none
COc1ccccc1N(C)S(=O)(=O)c1ccc(C(=O)NNC(=O)c2ccccc2O)cc1	SR-BI DiI inh 126
CCC1CCCCN1Cc1ccc(N)cc1 (centres undefined)	none
Cc1ccc(C(=O)N2CCN(c3ccc(NC(=O)c4cc(C)cc(C)c4)cc3)CC2)cc1	none
O=C(Nc1cccc2ccccc12)c1csc(COCCO)n1	none (no result: SR-BI uptake up, SR-BI DiI inh, PKA-R1A act, PKA-R2B act)
Cc1c(C(c2ccc(O)cc2)c2c(C)n(C)n(-c3ccccc3)c2=O)c(=O)n(-c2ccccc2)n1C	none (no result: PKA-R1A act, PKA-R2B act)
CCOc1ccc(/C=C/C2=CC(C)(C)NC(=S)N2)cc1	none
O=C(NCc1cccs1)C1Cc2c(-c3ccc(Cl)cc3)ccnc2O1 (centres undefined)	none (no result: SR-BI uptake up, SR-BI DiI inh, PKA-R1A act, PKA-R2B act)
CC(C)C[C@@H](CN1CCCC1CN1C(=S)NC[C@@H]1Cc1ccc(O)cc1)N1C[C@H](Cc2ccc(O)cc2)N(CC2CCCCC2)C1=S (some centres undefined)	SR-BI uptake up 76 (no result: Vif inh)
CCc1nnc(NC(=O)c2sc3nc4cc(C)ccc4cc3c2N)s1	Vif inh 170
COc1ccc(/C=C/C(=O)NCC(=O)N/N=C/c2cc(Br)ccc2OC)cc1	SR-BI DiI inh 78
CN(C)c1ccc(C(=S)N2CCN(c3ccccc3)CC2)cc1	none
CCN1C[C@@H]2[C@@H]3C(=O)N(Cc4ccccc4)C(=O)[C@@H]3[C@](C)(C1=O)N2C(=O)c1ccccc1	none
O=C(NCCS(=O)(=O)N1CCC2(CC1)OCCO2)c1ccc(F)cc1	none
Cc1ccccc1NC(=O)C1C2CCC(O2)C1C(=O)O (centres undefined)	none
NNC(=O)c1oc2nc(-c3ccccc3)cc(-c3ccccc3)c2c1N	SR-BI DiI inh 98, Vif inh 71
O=C(N/N=C/c1ccccc1Br)c1cccc(S(=O)(=O)N2CCOCC2)c1	SR-BI DiI inh 80
CNc1nc2cc([N+](=O)[O-])c([N+](=O)[O-])cc2nc1NC	none
COc1cc(C(=O)Oc2cccnc2)cc(OC)c1OC	none
COc1ccc(C(=O)Nc2ccccc2N2CCCCC2)cc1[N+](=O)[O-]	SR-BI DiI inh 78
CCOCCOC(=O)c1[nH]c2c(c1C)C(=O)CC(c1ccccc1)C2 (centres undefined)	none
COc1ccc(/C=N/N(C(C)=O)c2nc(-c3ccc(C)cc3)cs2)cc1	none
O=S(=O)(c1cccc(COc2ccc(Cl)cc2Cl)c1)N1CCOCC1	SR-BI DiI inh 72
Cc1cccc(/C=N/NC(=O)c2ccc(NC(=O)c3ccc(F)cc3)cc2)n1	none (no result: SR-BI uptake up, SR-BI DiI inh)
Cc1cc(N)ccc1-c1cc2ccccc2oc1=O	Vif inh 52
O=C(Nc1cccc2[nH]ncc12)c1ccc(F)cc1	PKA-R1A act 19
COc1ccc(C2=CC(=O)C[C@H](c3ccc(OC)cc3)C2)cc1	none
C[C@H]1CN([C@@H](C)CO)C(=O)c2cc(Br)cnc2O[C@H]1CN(C)C(=O)c1ccccn1	none (no result: SR-BI uptake up, SR-BI DiI inh)
Cc1ccc(N2CC(C(=O)Nc3ncc([N+](=O)[O-])s3)CC2=O)cc1 (centres undefined)	none
OCCCNc1nc(-c2ccc(Cl)cc2)nc2ccccc12	none
CC(CN(C)Cc1ccccc1)OC(=O)c1cccc(F)c1 (centres undefined)	SR-BI uptake up 69
Cc1ccc(-c2nc(NC(=O)c3cc(C(C)(C)C)nn3C)sc2C)cc1Cl	SR-BI DiI inh 73
Cc1cccc(OCCOC(=O)c2ccc(F)c(S(=O)(=O)N3CCOCC3)c2)c1	none
Cc1cc(C)c(NC(=O)CSc2nc3ccc(NC(=O)CSc4nnnn4-c4ccccc4)cc3s2)c(C)c1	SR-BI DiI inh 77
CCOC(=O)C1=C(C)NC(=S)NC1C (centres undefined)	none
CC(C)Oc1ccc(C(=O)Nc2ccc(N3CCN(C(=O)c4ccco4)CC3)cc2)cc1	SR-BI DiI inh 74
